Measured values of several laboratories.
Each line is one published result; the experiments were not run side by side.
Target: Tyrosine-protein kinase TXK (TXK, Homo sapiens, UniProt P42681)
Residues used in one study (P42681 1-527): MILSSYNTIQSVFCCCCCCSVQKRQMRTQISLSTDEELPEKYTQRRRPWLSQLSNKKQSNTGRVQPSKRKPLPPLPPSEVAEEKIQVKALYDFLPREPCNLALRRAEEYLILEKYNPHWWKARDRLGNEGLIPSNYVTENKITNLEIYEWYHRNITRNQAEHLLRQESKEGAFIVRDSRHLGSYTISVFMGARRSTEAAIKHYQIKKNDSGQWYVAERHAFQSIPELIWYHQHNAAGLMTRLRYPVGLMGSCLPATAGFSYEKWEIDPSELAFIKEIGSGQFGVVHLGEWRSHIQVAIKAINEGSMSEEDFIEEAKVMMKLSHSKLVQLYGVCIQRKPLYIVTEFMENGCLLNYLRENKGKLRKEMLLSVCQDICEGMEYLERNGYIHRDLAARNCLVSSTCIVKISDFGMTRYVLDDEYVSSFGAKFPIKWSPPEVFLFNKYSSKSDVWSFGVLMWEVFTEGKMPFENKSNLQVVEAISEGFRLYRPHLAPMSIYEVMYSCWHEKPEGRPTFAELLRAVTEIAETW

CC(C)(C)c1nc2c(s1)c1nc(N)ncc1c1ccc(NS(=O)(=O)c3c(F)cccc3F)c(F)c12 gave a remaining activity of 71% (enzyme activity; inhibitor; radiometric; 1 µM).
For CCS(=O)(=O)c1cc2cc(C[C@](O)(CC(C)(C)c3ccc(F)cc3C(N)=O)C(F)(F)F)[nH]c2cn1, the remaining binding was 90% (cell-free assay; competition with immobilised ligand; 1 µM).
CCOc1cc(-c2nncn2C)ccc1Nc1ncc2cc(C)nc(NCC(C)(C)C)c2n1 has an inhibition of under 15% (enzyme activity; inhibitor; FRET; 1 µM).
O=C(Nc1cnn(-c2csc(C(=O)NC3COC3)c2)c1)Nc1ccccc1Cl gave a remaining activity of 89.8% (enzyme activity; inhibitor; 5 µM).
For COc1cc2ncnc(Nc3ccc(Oc4ccccc4)c(C)c3C)c2cc1OC, the inhibition was 2% (enzyme activity; inhibitor; 1 µM).
COc1cc2nccc(Oc3ccc(NC(=O)c4c5n(n(-c6ccc(F)cc6)c4=O)CCCC5)cc3)c2cc1OC gave an inhibition of -2% (enzyme activity; inhibitor; 0.1 µM).
The remaining signal of O=C1Nc2ccc(Cl)cc2C1=Cc1cc(Cl)c(O)c(Cl)c1 is reported as 86.6% (cell-free assay; 0.5 µM).
CCOC(=O)c1cc2cc(-c3cc(C(=O)NCc4ccc(C(=O)O)cc4)nn3C)ccc2[nH]1 gave a remaining binding of 90% (binding; competition with immobilised ligand; 0.1 µM).
With Oc1ccc(-c2nc(-c3ccncc3)c(-c3ccc(F)cc3)[nH]2)cc1 the remaining signal was 78.5% (cell-free assay; 0.5 µM).
Cn1nc(C(=O)NCc2ccc(C(=O)O)cc2)cc1-c1ccc2[nH]ccc2c1 gave a remaining binding of 90% (binding; competition with immobilised ligand; 0.1 µM).
CC/C(=N\NC(=O)NCc1cccc(O)c1)c1ccc(O)c(C)c1O gave an inhibition of -0.3% (enzyme activity; inhibitor; 0.1 µM).
The remaining binding of CN(C(=O)c1ccccc1)c1cc(N(C)c2ccc3c(c2)CCc2ccc(C(=O)NCCN4CCOCC4)cc2C3=O)ccc1F is reported as 79% (binding; competition with immobilised ligand; 1 µM).
With CCCOc1ccc(OC)c(F)c1C(=O)c1ccc(C(=O)N[C@@H]2CNC[C@H]2NC(=O)c2ccc3[nH]ncc3c2)cc1 the remaining activity was 64% (enzyme activity; inhibitor; 10 µM).
With NS(=O)(=O)c1cc(NC(=O)Cc2ccccc2)ccc1Oc1cccc(Cl)c1 the remaining binding was 92% (binding; competition with immobilised ligand; 1 µM).
With CCCS(=O)(=O)Nc1ccc(F)c(C(=O)c2c[nH]c3ncc(-c4ccc(Cl)cc4)cc23)c1F the inhibition was under 10% (enzyme activity; inhibitor; 1 µM).
The remaining binding of O=C(N[C@H]1CCCCC/C=C\C2C[C@@]2(C(=O)O)NC(=O)[C@@H]2C[C@@H](Oc3ccncc3)CN2C1=O)OC1CCCC1 (stereo partly drawn) is reported as 87% (binding; competition with immobilised ligand; 1 µM).
O=C(Nc1cnn(-c2csc(C(=O)NC3COC3)c2)c1)Nc1c(F)cccc1Cl gave a remaining activity of 90.8% (enzyme activity; inhibitor; 5 µM).
For Cc1cc(NC(=O)c2cccc3cc(-c4cccc5[nH]nc(N)c45)ccc23)ccc1F, the activity vs control was 123% (enzyme activity; inhibitor; 0.1 µM).
